The record followed here is publication PMC4474499 (Science Advances, 2015).

Entries after “also recorded” stand apart in the source; their conditions may differ. Non-standard residues stand in square brackets, D forms with d. No end group written: not given here. Pam3Cys = Cys carrying the Pam3 acyl chains of Pam3CSK4

To fix the notation:
B1: human TLR1 protein, purified extracellular domain (receptor, UniProt Q15399 25-580, looked up)
chain: SEFLVDRSKNGLIHVPKDLSQKTTILNISQNYISELWTSDILSLSKLRILIISHNRIQYLDISVFKFNQELEYLDLSHNKLVKISCHPTVNLKHLDLSFNAFDALPICKEFGNMSQLKFLGLSTTHLEKSSVLPIAHLNISKVLLVLGETYGEKEDPEGLQDFNTESLHIVFPTNKEFHFILDVSVKTVANLELSNIKCVLEDNKCSYFLSILAKLQTNPKLSNLTLNNIETTWNSFIRILQLVWHTTVWYFSISNVKLQGQLDFRDFDYSGTSLKALSIHQVVSDVFGFPQSYIYEIFSNMNIKNFTVSGTRMVHMLCPSKISPFLHLDFSNNLLTDTVFENCGHLTELETLILQMNQLKELSKIAEMTTQMKSLQQLDISQNSVSYDEKKGDCSWTKSLLSLNMSSNILTDTIFRCLPPRIKVLDLHSNKIKSIPKQVVKLEALQELNVAFNSLTDLPGCGSFSSLSVLIIDHNSVSHPSADFFQSCQKMRSIKAGDNPFQCTCELGEFVKNIDQVSSEVLEGWPDSYKCDYPESYRGTLLKDFHMSELSCNIT

The target in one series is human TLR2 (Homo sapiens, UniProt O60603+Q15399). Description: SEAP reporter gene detection assay in HEK-Blue hTLR2 cells. It counts as cell-based. Summed up: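 HEK-Blue hTLR2 cells (SEAP reporter), 4 × 10^4/well, grown 24 h. Then 24 h in Opti-MEM/0.5% FBS with compounds at 0–50 μM or 0–100 μM. Pam3CSK4 (0–66 nM) used as reference agonist. Supernatant heat-treated 30 min at 65°C, cooled, mixed with SEAP buffer and CSPD substrate; luminescence read after 20 min.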
Chain of human TLR2 (O60603 21-784): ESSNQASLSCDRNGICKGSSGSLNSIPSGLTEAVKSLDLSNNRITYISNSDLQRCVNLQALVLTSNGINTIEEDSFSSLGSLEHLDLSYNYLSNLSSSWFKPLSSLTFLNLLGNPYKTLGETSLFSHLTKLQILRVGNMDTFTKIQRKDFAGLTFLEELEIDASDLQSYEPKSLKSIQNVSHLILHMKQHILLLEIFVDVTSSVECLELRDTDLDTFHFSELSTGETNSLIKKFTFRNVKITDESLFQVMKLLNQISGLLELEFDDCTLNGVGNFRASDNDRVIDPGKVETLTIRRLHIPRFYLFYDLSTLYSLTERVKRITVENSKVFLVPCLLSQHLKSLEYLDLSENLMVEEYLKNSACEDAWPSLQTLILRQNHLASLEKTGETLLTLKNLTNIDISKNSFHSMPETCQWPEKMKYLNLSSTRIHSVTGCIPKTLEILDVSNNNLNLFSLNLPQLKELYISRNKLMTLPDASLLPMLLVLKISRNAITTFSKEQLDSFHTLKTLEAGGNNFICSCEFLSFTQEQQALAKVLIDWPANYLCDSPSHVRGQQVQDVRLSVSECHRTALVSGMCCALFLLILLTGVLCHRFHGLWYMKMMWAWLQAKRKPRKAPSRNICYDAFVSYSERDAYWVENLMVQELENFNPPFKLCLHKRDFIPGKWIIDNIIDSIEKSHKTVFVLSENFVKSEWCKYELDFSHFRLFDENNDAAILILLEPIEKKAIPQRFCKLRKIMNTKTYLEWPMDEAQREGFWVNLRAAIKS
Chain of human TLR2 (Q15399 25-786): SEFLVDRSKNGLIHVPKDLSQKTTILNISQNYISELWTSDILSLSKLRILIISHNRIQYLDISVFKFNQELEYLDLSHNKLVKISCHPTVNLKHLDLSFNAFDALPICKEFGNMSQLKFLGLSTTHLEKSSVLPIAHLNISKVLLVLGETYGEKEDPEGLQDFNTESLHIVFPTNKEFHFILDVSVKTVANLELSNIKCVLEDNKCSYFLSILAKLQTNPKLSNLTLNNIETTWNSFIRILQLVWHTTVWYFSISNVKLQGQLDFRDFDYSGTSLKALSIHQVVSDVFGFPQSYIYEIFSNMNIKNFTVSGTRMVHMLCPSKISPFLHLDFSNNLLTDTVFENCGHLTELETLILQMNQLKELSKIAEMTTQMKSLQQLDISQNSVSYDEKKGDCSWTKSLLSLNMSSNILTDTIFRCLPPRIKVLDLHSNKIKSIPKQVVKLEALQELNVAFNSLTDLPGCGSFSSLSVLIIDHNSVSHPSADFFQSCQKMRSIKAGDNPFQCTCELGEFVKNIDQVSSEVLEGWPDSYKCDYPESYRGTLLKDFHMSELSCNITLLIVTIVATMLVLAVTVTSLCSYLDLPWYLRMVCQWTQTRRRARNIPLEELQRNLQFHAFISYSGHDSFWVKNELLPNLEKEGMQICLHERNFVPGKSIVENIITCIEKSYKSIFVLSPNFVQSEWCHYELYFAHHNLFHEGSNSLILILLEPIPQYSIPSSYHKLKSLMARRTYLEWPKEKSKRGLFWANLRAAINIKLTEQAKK
(A reporter such as luciferase makes a cellular process visible.)

The next series addresses TLR1/2 complex (Homo sapiens, UniProt O60603+Q15399). Description: Fluorescence anisotropy competition with Rho-Pam3. Format: binding. As to conditions: up to 10 μM. The method, boiled down:
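Equal amounts of TLR1 and TLR2 (4 μl each of 10 μM stocks) added to Rho-Pam3CSK4 in PBS pH 7.4 and held 30 min. Serial test-compound concentrations then incubated with the complex 30 min at RT. Fluorescence anisotropy read at 25°C (ex 549/em 566 nm). An analog served as negative control; IC50 derived from the titration.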
In general terms: Fluorescence polarisation rises when a labelled molecule tumbles more slowly, as on binding a larger partner.

The test system of series [1] is NF-κB. Description: U937 NF-κB–GFP reporter assay. Format: cell-based, human. As to conditions: 20 μM (GA even up to 100 μM), U937 cells.
The subject of series [2] is Raw 264.7 cells. Description: In vitro NO activation assay for Raw 264.7 cells. As to conditions: Raw 264.7 macrophage cells, 1 µM CU-T12-9. It counts as cell-based, mouse. The method, boiled down:
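RAW 264.7 cells, 80,000/well, grown 24 h. Non-adherent cells removed; medium changed to unsupplemented RPMI 1640. Treated 24 h with test compound, or 66 nM (100 ng/ml) Pam3CSK4 as control. Supernatant reacted 15 min in the dark with 2,3-diaminonaphthalene in HCl, quenched with NaOH. Fluorescence read at ex 365/em 450 nm; nitrite calculated from a standard curve.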

Series [3] concerns NF-κB. Description: Triptolide inhibition of CU-T12-9–induced SEAP signaling in HEK-Blue hTLR2 cells. Format: cell-based, human.
The next series has as its target hTLR1 and hTLR2 (Homo sapiens, UniProt O60603+Q15399). In words: SEC-LS assay of TLR1/2 heterodimer formation. As to conditions: CU-T12-9 0 to 40 μM or Pam3CSK4 260 nM (400 ng/ml). It counts as biochemical. Summed up: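 Human TLR2 in PBS pH 7.4 preincubated 2 h at RT with test compound or Pam3CSK4. Equimolar hTLR1 then added (final about 10 μM each) for 2 h at 37°C. Both proteins were baculovirus/insect-cell products. Samples filtered (0.1 μm) and run on size-exclusion column in PBS at 1 ml/min. Detection by in-line multi-angle light scattering, refractive index and UV.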

In series [4] the test system is Raw 264.7 cells. Description: Quantitative RT-PCR of mRNA levels in Raw 264.7 macrophage cells. Format: cell-based, mouse. The method, boiled down:
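RAW 264.7 cells, 1 × 10^6/well, grown 24 h, then given fresh RPMI 1640. Exposed to test compound, or 33 nM (50 ng/ml) Pam3CSK4, for 0, 2, 8 or 24 h. Cells washed in cold PBS and frozen. Total RNA extracted (RNeasy) for qRT-PCR. Fold change calculated by ΔΔCt versus DMSO-treated cells, means ± SD.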

The series “SEC-MALS” concerns the molecule itself. Description: SEC-MALS. Background: In gel filtration, larger molecules generally elute earlier.
Series [5] addresses B1. In words: fluorescence polarisation.
Series [6] concerns the target TLR1/TLR2 complex (equimolar mixture of purified hTLR1 and hTLR2) (human, UniProt Q15399 25-580; O60603 21-588). Description: fluorescence polarisation.
Series [7] has as its target human TLR2 protein, purified extracellular domain (human, UniProt O60603 21-588). In words: fluorescence polarisation.

Chain of TLR1/2 complex (O60603 21-588 limits assumed, one chain of several): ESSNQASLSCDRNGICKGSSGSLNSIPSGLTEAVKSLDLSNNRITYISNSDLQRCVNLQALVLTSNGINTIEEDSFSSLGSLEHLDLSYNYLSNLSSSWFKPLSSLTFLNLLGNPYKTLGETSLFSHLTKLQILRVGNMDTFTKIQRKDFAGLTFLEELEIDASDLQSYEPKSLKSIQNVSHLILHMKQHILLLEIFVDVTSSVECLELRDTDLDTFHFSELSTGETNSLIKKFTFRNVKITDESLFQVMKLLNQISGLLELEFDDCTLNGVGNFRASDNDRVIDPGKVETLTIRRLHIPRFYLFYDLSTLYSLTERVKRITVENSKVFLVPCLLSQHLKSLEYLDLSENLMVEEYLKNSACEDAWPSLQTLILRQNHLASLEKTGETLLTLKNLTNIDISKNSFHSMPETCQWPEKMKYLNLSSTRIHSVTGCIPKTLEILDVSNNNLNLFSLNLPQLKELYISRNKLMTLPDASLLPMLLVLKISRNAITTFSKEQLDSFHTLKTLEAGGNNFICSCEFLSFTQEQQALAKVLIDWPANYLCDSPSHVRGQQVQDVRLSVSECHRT
Chain of human TLR2 protein, purified extracellular domain (O60603 21-588): as the sequence (O60603 21-588 limits assumed, one chain of several) above
Chain of TLR1/TLR2 complex (equimolar mixture of purified hTLR1 and hTLR2) (O60603 21-588, chain 2 of 2, one chain of several): as the sequence (O60603 21-588 limits assumed, one chain of several) above
Chain of hTLR1 and hTLR2 (O60603 21-588 limits assumed, one chain of several): as above

For `CNc1ccc([N+](=O)[O-])cc1-n1cnc(-c2cccc([N+](=O)[O-])c2)c1` [Compound 10], on human TLR2 (HEK-Blue hTLR2 cells, nitro group switched from R3 to R4), the “SEAP agonist activity (in words)” value was “completely abolished activity”.

Regarding `CNc1ccc([N+](=O)[O-])cc1-n1cnc(-c2ccc(C#N)cc2)c1` [Compound 11], the “increase in potency relative to GA (factor)” value at human TLR2 (replacement of –NO2 at R3) was 10.

As to `CNc1ccc([N+](=O)[O-])cc1-n1cnc(-c2ccc(C(=O)O)cc2)c1` [Compound 19], the “SEAP activity at 100 μM” value at human TLR2 (100 μM, HEK-Blue hTLR2 cells) was “inactive”.

`CNc1ccc(C(F)(F)F)cc1-n1cnc(-c2ccc(C(F)(F)F)cc2)c1` [Compound 20]: at human TLR2 (–CF3 at R1), the “decrease in potency compared with CU-T12-9” value is on record as “four times”.

With `CNc1ccc(C(=O)O)cc1-n1cnc(-c2ccc(C(F)(F)F)cc2)c1` [Compound T12-29], the “inhibition of Rho-Pam3 binding to TLR1/TLR2” value on TLR1/2 complex is “no competitive binding; also recorded: negligible inhibition”.

For `CNc1ccc([N+](=O)[O-])cc1-n1cnc(-c2ccc([N+](=O)[O-])cc2)c1` [GA, N-methyl-4-nitro-2-(4-(4-nitrophenyl)-1H-imidazol-1-yl)aniline, reference compound], the NF-κB activation result in the series on NF-κB [1] is listed as “much lower NF-κB activation”.

For `CCOC(=O)C1=CCCC[C@H]1S(=O)(=O)Nc1ccc(F)cc1Cl` [TAK-242, reference compound], the “inhibition of CU-T12-9 induced NO activation” value in the series on Raw 264.7 cells [2] is “could not be influenced”.

`CC(C)[C@]12O[C@H]1[C@@H]1O[C@]13[C@]1(O[C@H]1C[C@H]1C4=C(CC[C@@]13C)C(=O)OC4)[C@@H]2O` [Triptolide]: the “inhibition of CU-T12-9–induced SEAP signaling” value with NF-κB [3] was “efficiently inhibit”.

On to Pam3CSK4 [reference compound], for which the TLR1/2 heterodimer formation result on hTLR1 and hTLR2 is given as “promoted TLR1/2 heterodimerization”. Moreover, the “time of highest TLR2 mRNA expression” value with Raw 264.7 cells [4] (1 μM CU-T12-9 or 33 nM (50 ng/ml) Pam3CSK4, measured at 2, 8, 24 hours) turned out to be 2 h. The “TNF mRNA expression” value in the series on Raw 264.7 cells [4] (over time, maximal expression after 8 hours) is “increased”. Also, the “iNOS mRNA expression” value with Raw 264.7 cells [4] (over time, peaked at 24 hours) is given as “increased”.

As to B1, the “stoichiometry N” value in the series “SEC-MALS” was 2.

As for [Pam3Cys]SKKKK (also: rhodamine label, site not given here) [rhodamine-labeled Pam3CSK4], the values for the Kd in [5], in series [6] and in series [7] were 41.6 ± 2.36 nM, 35 ± 1.98 nM and 125 ± 3.43 nM, respectively.

The term stoichiometry N denotes a count of units in the complex or per binding partner. What is called Kd is the constant that tells how readily two partners part at equilibrium.
